Laboratory results reported in ChEMBL document CHEMBL1130109, “Novel 99mTc aminobisthiolato/monothiolato "3 + 1" mixed ligand complexes: structure-activity relationships and preliminary in vivo validation as brain blood flow imaging agents” (J Med Chem, 1997).
Values joined by “and” are separate entries in the source; they are usually repeats but may differ in a detail not shown here. Identical values can stand only once. Values belong to the substance of their own block, whether it stands above or below them.

Legend:
[1] = % ID/gram in brain divided by %ID/gram in blood at 5 minutes.; type: functional, tissue-based
How it was run: (§1)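 Male Swiss Albino mice (19–34g, at least five per group) got HPLC-purified 99mTc complex in 50% methanol, 0.1 mL, 2–3 μCi, by tail vein. They were killed by cardiectomy under light ether at 5, 10, 30 or 60 min. % ID/g (% ID/organ ÷ organ weight) of brain was divided by that of blood; blood assumed 7% of body weight.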

[2] = % ID/gram in brain divided by %ID/gram in blood at 60 minutes.; type: functional, tissue-based; how it was run: as §1
[3] = % ID/gram in brain divided by %ID/gram in blood at 10 minutes.; type: functional, tissue-based; how it was run: as §1
[4] = Retention ratio is measured as the brain uptake (%ID/organ) at 30 min pi divided by the brain uptake at 5 min pi.; type: functional
How it was run: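 Brain % ID/organ in tail-vein-injected male Swiss Albino mice (0.1 mL, 2–3 μCi purified 99mTc complex in 50% methanol; γ-counted after cardiectomy under ether). Mean brain % ID/organ at 30 min pi was divided by the mean at 5 min pi.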

Mus musculus [5] = organism: Mus musculus; assay: Percentage biodistribution in mousee lung, 5 minutes post injection; type: ADME, organism-based; conditions: in vivo
How it was run: (§2)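 Male Swiss Albino mice (19–34g, at least five per group) were injected in the tail vein with HPLC-purified 99mTc complex in 50% methanol (0.1 mL, 2–3 μCi). Killed by cardiectomy under slight ether anesthesia at 5, 10, 30 or 60 min. Organs were excised, weighed and γ-counted against standards of 1% injected dose, as % ID/organ. Bladder plus excreted urine was not weighed. Stomach and intestines were not emptied.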

Mus musculus [6] = organism: Mus musculus; assay: Percentage biodistribution in mouse blood, 5 minutes post injection; type: ADME, organism-based; conditions: in vivo
How it was run: (§3)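 Mice (Swiss Albino males, 19–34g, ≥5/group) received tail-vein HPLC-purified 99mTc complex (0.1 mL, 2–3 μCi, 50% methanol) and were killed by cardiectomy under ether at set times. Blood % ID was computed from measured activity and sample weight, with blood taken as 7% of body weight, against 1%-dose standards.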

Mus musculus [7] = organism: Mus musculus; assay: Percentage biodistribution in mouse liver, 30 minutes of post injection; type: ADME, organism-based; conditions: in vivo, 0.5 h; how it was run: as §2
Mus musculus [8] = organism: Mus musculus; assay: Percentage biodistribution in mouse lung, 30 minutes post injection; type: ADME, organism-based; conditions: in vivo, 0.5 h; how it was run: as §2
Mus musculus [9] = organism: Mus musculus; assay: Percentage biodistribution in mouse stomach; type: ADME, organism-based; conditions: in vivo; how it was run: as §2
Mus musculus [10] = organism: Mus musculus; assay: Biodistribution in mice lungs at 10 min of post injection; type: ADME, organism-based, Lung; conditions: in vivo; how it was run: as §2
Mus musculus [11] = organism: Mus musculus; assay: Percentage biodistribution in mouse heart, 60 minutes post injection; type: ADME, organism-based; conditions: in vivo, 1 h; how it was run: as §2
Mus musculus [12] = organism: Mus musculus; assay: Percentage biodistribution in mouse intestine, 5 minutes post injection; type: ADME, organism-based; conditions: in vivo; how it was run: as §2
Mus musculus [13] = organism: Mus musculus; assay: Percentage biodistribution in mouse blood, 10 minutes post injection; type: ADME, organism-based; conditions: in vivo; how it was run: as §3
Mus musculus [14] = organism: Mus musculus; assay: Biodistribution in mice bladder plus excreted urine was determined; type: ADME, organism-based; conditions: in vivo; how it was run: as §2
Mus musculus [15] = organism: Mus musculus; assay: Biodistribution in mice lungs at 60 min of post injection; type: ADME, organism-based, Lung; conditions: in vivo, 1 h; how it was run: as §2
Mus musculus [16] = organism: Mus musculus; assay: Percentage biodistribution in mouse brain, 30 minutes post injection; type: ADME, organism-based; conditions: in vivo, 0.5 h; how it was run: as §2
Mus musculus [17] = organism: Mus musculus; assay: Percentage biodistribution in mouse liver, 5 minutes post injection; type: ADME, organism-based; conditions: in vivo; how it was run: as §2
Mus musculus [18] = organism: Mus musculus; assay: Percentage biodistribution in mouse blood, 30 minutes post injection; type: ADME, organism-based; conditions: in vivo, 0.5 h; how it was run: as §3
Mus musculus [19] = organism: Mus musculus; assay: Percentage biodistribution in mouse brain, 60 minutes post injection; type: ADME, organism-based; conditions: in vivo, 1 h; how it was run: as §2
Mus musculus [20] = organism: Mus musculus; assay: Percentage biodistribution in mouse heart, 30 minutes post injection; type: ADME, organism-based; conditions: in vivo, 0.5 h; how it was run: as §2
Mus musculus [21] = organism: Mus musculus; assay: Percentage biodistribution in mouse blood, 60 minutes post injection; type: ADME, organism-based; conditions: in vivo, 1 h; how it was run: as §3
Mus musculus [22] = organism: Mus musculus; assay: Percentage biodistribution in mouse spleen; type: ADME, organism-based; conditions: in vivo; how it was run: as §2
Mus musculus [23] = organism: Mus musculus; assay: Percentage biodistribution in mouse intestine, 30 minutes post injection; type: ADME, organism-based; conditions: in vivo, 0.5 h; how it was run: as §2
Mus musculus [24] = organism: Mus musculus; assay: Percentage biodistribution in mouse heart, 5 minutes post injection; type: ADME, organism-based; conditions: in vivo; how it was run: as §2
Mus musculus [25] = organism: Mus musculus; assay: Percentage biodistribution in mouse liver, 10 minutes post injection; type: ADME, organism-based; conditions: in vivo; how it was run: as §2
Mus musculus [26] = organism: Mus musculus; assay: Percentage biodistribution in mouse intestine, 60 minutes post injection; type: ADME, organism-based; conditions: in vivo, 1 h; how it was run: as §2
Mus musculus [27] = organism: Mus musculus; assay: Percentage biodistribution in mouse brain, 10 minutes post injection; type: ADME, organism-based; conditions: in vivo; how it was run: as §2
[28] = Partition coefficient (logD7.4); type: physicochemical; conditions: octanol/water, pH 7.4
How it was run: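 HPLC-purified 99mTc complex (0.1 mL) was added to 2 mL each of 1-octanol and 0.125 M phosphate buffer, pH 7.4. The mix was vortexed and centrifuged at 5000 rpm for 5 min. Three 0.2 mL samples per layer were γ-counted. Mean cpm/mL of octanol was divided by that of buffer.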

Mus musculus [29] = organism: Mus musculus; assay: Biodistribution in mice liver at 60 minutes of post injection; type: ADME, organism-based; conditions: in vivo, 1 h; how it was run: as §2
Mus musculus [30] = organism: Mus musculus; assay: Percentage biodistribution in mouse intestine, 10 minutes post injection; type: ADME, organism-based; conditions: in vivo; how it was run: as §2
Mus musculus [31] = organism: Mus musculus; assay: Percentage biodistribution in mouse heart, 10 minutes post injection; type: ADME, organism-based; conditions: in vivo; how it was run: as §2
Mus musculus [32] = organism: Mus musculus; assay: Percentage biodistribution in mouse brain, 5 minutes post injection; type: ADME, organism-based; conditions: in vivo; how it was run: as §2

Substance: [4-methoxythio)phenolato][N,N-bis(2-mercaptoethyl)-N',N'-diethylethylenediamine] oxotechnetium [listing 1 of 2 here]
- Ratio [1]: 1.7 and 4.43
- Ratio [2]: 4.23
- Ratio [3]: 4.71
- Retention ratio [4]: 0.25 and 0.57

- ID/organ (Mus musculus [5]): 11.03% and 15.37%
- ID/organ (Mus musculus [6]): 6.09% and 2.02%
- ID/organ (Mus musculus [7]): 27.33% and 25.58%
- ID/organ (Mus musculus [8]): 3.49% and 3.09%
- ID/organ (Mus musculus [9]): 2.43% and 2.34%
- ID/organ (Mus musculus [10]): 9.78%
- ID/organ (Mus musculus [11]): 0.12%
- ID/organ (Mus musculus [12]): 9.22% and 8.31%
- ID/organ (Mus musculus [13]): 1.53%
- ID/organ (Mus musculus [14]): 2.24% and 6.87%
- ID/organ (Mus musculus [15]): 1.79%
- ID/organ (Mus musculus [16]): 0.56% and 1.71%
- ID/organ (Mus musculus [17]): 17.06% and 10.73%
- ID/organ (Mus musculus [18]): 5.14% and 1.29%
- ID/organ (Mus musculus [19]): 1.54%
- ID/organ (Mus musculus [20]): 0.28% and 0.19%
- ID/organ (Mus musculus [21]): 1.21%
- ID/organ (Mus musculus [22]): 0.61% and 0.21%
- ID/organ (Mus musculus [23]): 21.19% and 18.99%
- ID/organ (Mus musculus [24]): 0.81% and 0.74%
- ID/organ (Mus musculus [25]): 14.14%
- ID/organ (Mus musculus [26]): 33.7%
- ID/organ (Mus musculus [27]): 2.47%
- logD [28]: 2.54 and 2.63
- ID/organ (Mus musculus [29]): 35.12%
- ID/organ (Mus musculus [30]): 9.61%
- ID/organ (Mus musculus [31]): 0.46%
- ID/organ (Mus musculus [32]): 2.26% and 3.01%
Substance: [4-methoxythio)phenolato][N,N-bis(2-mercaptoethyl)-N',N'-diethylethylenediamine] oxotechnetium [listing 2 of 2 here]
